Assay results: ChEMBL document CHEMBL3997773, “Synthesis of C-4-Substituted Steviol Derivatives and Their Inhibitory Effects against Hepatitis B Virus” (J Nat Prod, 2016)
Calls of active or inactive are those of the source. The rule behind the calls is not given here.

Tests used:
[1] = system: Huh-7; experiment: Cytotoxicity against human HuH7 cells infected with Hepatitis B virus subtype adw2 assessed as reduction in cell viability at >80 ug/ml after 3 days by MTS assay; assay type: cell-based; conditions: huh-7, 72 h
Method in brief: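 HBV-expressing Huh7 cells were plated for 24 h, then exposed to serial dilutions (2.5–160 μg/mL) for 3 days. Viability was measured by MTS assay. Mean ± SD, n = 4, compared with untreated cells.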

[2] = system: Hepatitis B virus subtype adw2; experiment: Antiviral activity against Hepatitis B virus subtype adw2 infected in human HuH7 cells assessed as inhibition of HBsAg secretion after 3 days by EIA; assay type: functional, cell-based
Method in brief: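 HBV-expressing Huh7 cells were given 2.5, 5 or 10 μg/mL for 3 days. HBsAg and HBeAg in the conditioned medium were measured by enzyme immunoassay. Mean ± SD, n = 3, compared with untreated cells.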

[3] = system: Hepatitis B virus subtype adw2; experiment: Antiviral activity against Hepatitis B virus subtype adw2 infected in human HuH7 cells assessed as reduction in major S/preS RNA level at 2.5 to 10 ug/ml after 2 days by northern blot method; assay type: functional, cell-based
Method in brief: (§1)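 After pHBV1.2 transfection of Huh7 cells for 2 days, cells were treated at 2.5, 5 or 10 μg/mL for 2 more days. Total RNA was Northern-blotted with an HBV whole-genome DNA probe. GAPDH served as loading control and β-gal marked transfection efficiency. Bands from three experiments were quantified by densitometry and normalized to GAPDH.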

[4] = system: Hepatitis B virus subtype adw2; experiment: Antiviral activity against Hepatitis B virus subtype adw2 infected in human HuH7 cells assessed as reduction in precore/pregenomic RNA level at 2.5 to 10 ug/ml after 2 days by northern blot method; assay type: functional, cell-based; method in brief: as §1
[5] = system: Hepatitis B virus subtype adw2; experiment: Antiviral activity against Hepatitis B virus subtype adw2 infected in human HuH7 cells assessed as reduction in SHBs level at 2.5 to 10 ug/ml after 2 days by immunoblot method; assay type: functional, cell-based
Method in brief: (§2)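 Huh7 cells were transfected with pHBV1.2 (1.2-fold HBV adw2 genome) for 2 days, then exposed to 2.5, 5 or 10 μg/mL for another 2 days. Whole-cell protein was extracted with protease inhibitors. SHBs, HBcAg and HBx were detected by immunoblot, with α-tubulin for comparison.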

[6] = Antiviral activity against Hepatitis B virus subtype adw2 infected in human HuH7 cells assessed as reduction in HBcAg level at 2.5 ug/ml after 2 days by immunoblot method relative to control; assay type: functional; method in brief: as §2
[7] = system: Hepatitis B virus; experiment: Decrease in HBV core promoter activity infected in human HuH7 cells cotransfected with pHBV1.2 at 10 ug/ml after 24 hrs by luciferase reporter gene assay; assay type: cell-based
Method in brief: (§3)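 Huh7 cells were seeded for 24 h, then cotransfected with pHBV1.2, pRLSV40 and a pGL4.17-based Core (nt 1636-1851), S (nt 3114-220), PreS (nt 2438-2855) or X (nt 1071-1357) promoter-luciferase construct for 24 h. Cells were then treated at 10 μg/mL for 24 h and lysates were assayed for luciferase. Mean ± SD, n = 3.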

[8] = system: Hepatitis B virus; experiment: Decrease in HBV S promoter activity infected in human HuH7 cells cotransfected with pHBV1.2 at 10 ug/ml after 24 hrs by luciferase reporter gene assay; assay type: cell-based; method in brief: as §3
[9] = Decrease in AP-1 (unknown origin) promoter activity expressed in human HuH7 cells cotransfected with pHBV1.2 at 10 ug/ml after 24 hrs by luciferase reporter gene assay; assay type: cell-based
Method in brief: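 Huh7 cells were seeded for 24 h, then cotransfected with pHBV1.2, pRLSV40 and pAP1-Luc or pNF-κB-Luc responsive-element reporter for 24 h. Cells were treated at 10 μg/mL for 24 h and lysates were assayed for luciferase. Mean ± SD, n = 3, compared with untreated cells.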

[10] = system: Huh-7; experiment: Decrease in NF-kB p65 protein expression in human HuH7 cells transfected with pHBV1.2 at 5 ug/ml after 2 days by immunoblot method relative to control; assay type: functional
Method in brief: (§4)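 Huh7 cells were transfected with pHBV1.2 for 2 days, then treated at 2.5, 5 or 10 μg/mL for another 2 days. Whole-cell protein was extracted with protease inhibitors. NF-κB p65/p50, phospho-p65, IKKα/β and IκBα/phospho-IκBα were detected by immunoblot. Blots are representative of three experiments.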

[11] = system: Huh-7; experiment: Decrease in NF-kB p65 protein expression in human HuH7 cells transfected with pHBV1.2 at 10 ug/ml after 2 days by immunoblot method relative to control; assay type: functional; method in brief: as §4
[12] = system: Huh-7; experiment: Effect on NF-kB p50 protein expression in human HuH7 cells transfected with pHBV1.2 at 2.5 ug/ml after 2 days by immunoblot method relative to control; assay type: functional
Method in brief: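 HBV adw2 genome plasmid pHBV1.2 transfected into Huh7 for 2 days, then 2.5, 5 or 10 μg/mL for another 2 days. Whole-cell protein extracted with protease inhibitors, then SDS-PAGE immunoblot for NF-κB and MAPK pathway proteins. Blots are representative of three sets of experiments.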

[13] = system: Huh-7; experiment: Decrease in NF-kB p50 protein expression in human HuH7 cells transfected with pHBV1.2 at 10 ug/ml after 2 days by immunoblot method relative to control; assay type: functional; method in brief: as §4
[14] = system: Huh-7; experiment: Decrease in IKKbeta protein expression in human HuH7 cells transfected with pHBV1.2 at 2.5 ug/ml after 2 days by immunoblot method relative to control; assay type: functional; method in brief: as §4
[15] = target: Transcription factor p65 (Homo sapiens) (UniProt Q04206); experiment: Decrease in NF-kB p65 phosphorylation in human HuH7 cells transfected with pHBV1.2 at 5 ug/ml after 2 days by immunoblot method relative to control; assay type: cell-based; method in brief: as §4
[16] = system: Huh-7; experiment: Decrease in IKBalpha protein expression in human HuH7 cells transfected with pHBV1.2 at 2.5 ug/ml after 2 days by immunoblot method relative to control; assay type: functional; method in brief: as §4
[17] = Cytotoxicity against human HepG2.2.15 cells assessed as reduction in cell viability after 3 days by MTS assay; conditions: read-out: TC50
[18] = Antiviral activity against Hepatitis B virus in human HepG2.2.15 cells assessed as inhibition of HBsAg secretion by EIA
[19] = species on record: Homo sapiens; experiment: Decrease in SAPK/JNK phosphorylation in human HuH7 cells transfected with pHBV1.2 at 2.5 to 10 ug/ml after 2 days by immunoblot method
[20] = system: Huh-7; experiment: Effect on p38 MAPK protein expression in human HuH7 cells transfected with pHBV1.2 at 2.5 ug/ml after 2 days by immunoblot method relative to control
[21] = Selectivity index, ratio of TC50 for human HepG2.2.15 cells to IC50 for Hepatitis B virus subtype adw2 infected in human HuH7 cells assessed as inhibition of HBsAg secretion
[22] = Selectivity index, ratio of TC50 for human HepG2.2.15 cells to IC50 for Hepatitis B virus subtype adw2 infected in human HepG2.2.15 cells assessed as inhibition of HBeAg secretion
[23] = Selectivity index, ratio of TC50 for human HepG2.2.15 cells to IC50 for Hepatitis B virus subtype adw2 infected in human HuH7 cells assessed as inhibition of viral DNA replication

Sequence of Transcription factor p65 (Homo sapiens) (Q04206 whole entry): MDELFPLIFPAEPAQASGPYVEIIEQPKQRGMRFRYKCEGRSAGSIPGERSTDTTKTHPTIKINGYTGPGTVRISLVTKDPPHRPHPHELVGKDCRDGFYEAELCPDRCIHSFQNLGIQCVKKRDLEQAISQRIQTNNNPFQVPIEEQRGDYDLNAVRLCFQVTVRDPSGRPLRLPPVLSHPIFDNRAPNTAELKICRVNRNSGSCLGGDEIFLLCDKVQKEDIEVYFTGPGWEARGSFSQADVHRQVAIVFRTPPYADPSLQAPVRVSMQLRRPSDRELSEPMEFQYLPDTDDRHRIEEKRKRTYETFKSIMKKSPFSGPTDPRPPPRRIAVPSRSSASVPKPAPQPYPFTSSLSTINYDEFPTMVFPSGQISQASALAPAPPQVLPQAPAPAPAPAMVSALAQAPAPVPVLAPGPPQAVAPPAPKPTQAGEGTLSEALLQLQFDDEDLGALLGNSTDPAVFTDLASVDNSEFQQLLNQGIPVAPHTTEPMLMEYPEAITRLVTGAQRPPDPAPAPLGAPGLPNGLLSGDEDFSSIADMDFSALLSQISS

fold change (FC) [15]: 0.88
IC50 [18]: 23.5 µM
Compound: C=C1C[C@@]23CC[C@H]4[C@@](C)(CCC[C@@]4(C)NC(=O)NCCCC)[C@@H]2CC[C@]1(O)C3
Activity [1]: Toxic
inhibition [2]: Dose-dependent effect
Activity [3]: Active
Activity [4]: Active
Activity [5]: Active
fold change (FC) [6]: 0.78
Activity [7]: Active
Activity [8]: Active
Activity [9]: Active
fold change (FC) [10]: 0.88
fold change (FC) [11]: 0.33
fold change (FC) [12]: 1.01
fold change (FC) [13]: 0.26
fold change (FC) [14]: 0.99
fold change (FC) [16]: 0.97
CC50 at 72 h [17]: 972 µM
Activity [19]: Active
fold change (FC) [20]: 1.01
selectivity ratio [21]: 41.4
selectivity ratio [22]: 47.7
selectivity ratio [23]: 57.7
